Source: PubChem
FLuc act counter – firefly luciferase counter-screen for stimulation assays; P08659; ATPlite luciferase biochemical, luminescence, 10 min; 0 = ATP-free wells, 1 = DMSO control; activation factor at 10 µM; 200,000 tested, under 10 active; AID 1027;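 active means luciferase activation factor, scaled between plate controls, of at least 2 with compound at 10 µM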
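Assay system: Luciferase/luciferin detection reagent, cell-free biochemical luciferase assay / Also added: ATP substrate / Schedule: 10 min at ambient temperature / Measured by: luminescence measurement of luciferase light output / Benchmarks: low control with PBS replacing ATP, high control enzyme plus ATP without compound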
C8 TRAIL sens – caspase-8 TRAIL sensitization. NB7+C8 cells + TRAIL, ATPlite viability luminescence. inhibition (viability loss, TRAIL sensitization), % at 10 µM. actives 1% (n = 360,000);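 active means compounds causing at least 50% loss of cell viability in the single-dose screen, relative to plate controls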
FLuc inh counter – counter-screen for luciferase assay inhibitors: firefly luciferase inhibition | inhibition, % at 10 µM | ATPLite firefly luciferase biochemical luminescence, 10 min | P08659 | actives 1.5% (n = 200,000);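 active means inhibition above about 50% when tested at 10 µM, limit read from the data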
PPC-1+TRAIL kill – compounds killing PPC-1 cancer cells with TRAIL present (potentiator screen, no TRAIL-free arm); actives 0.41% (n = 220,000); PPC-1 cells + TRAIL, ATPLite viability luminescence; cell killing (% activity), % at 4 µM or 5 µM;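 active means cell killing above 50% in the first pass at 4 µM, then a duplicate retest at 5 µM averaging 50% or more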;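 further: plate controls were cells with TRAIL plus DMSO for no effect and medium-only wells lacking cells for full effect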
Active calls of the source: *. An excerpt weighted towards active compounds, which were near 1.5% of everything screened.

What do the screens show for `CN(C)c1cccc(C(=O)N/N=C/c2ccsc2)c1`?
FLuc act counter: 0.1; C8 TRAIL sens: 58*; FLuc inh counter: 90*; PPC-1+TRAIL kill: 31

What do the screens show for `CC(=O)Nc1ccc(/C=N/Nc2nncc3ccccc23)cc1`?
C8 TRAIL sens: 41

What do the screens show for `Cc1ccc(/C=N/Nc2cn[nH]c(=O)n2)o1`?
FLuc act counter: 1.1; C8 TRAIL sens: -11; FLuc inh counter: -6; PPC-1+TRAIL kill: 6

What do the screens show for `O=Nc1ccc(NOC(=O)c2ccc(Br)cc2)cc1`?
FLuc act counter: 0.1; FLuc inh counter: 87*; PPC-1+TRAIL kill: 28

Results for COc1ccccc1CNc1nc(Nc2cccc(-c3cnco3)c2)c2sccc2n1 ?
C8 TRAIL sens: 38

How did COc1ccc(/C=C/C(=O)c2ccc(O)cc2)cc1 do in these assays?
FLuc act counter: 0.2; C8 TRAIL sens: 0; FLuc inh counter: 75*; PPC-1+TRAIL kill: 21

How did Cc1ccc(C(C)C)c(OCC(=O)Nc2ccc3c(c2)nc(CCN2CCCCC2)n3C)c1 do in these assays?
C8 TRAIL sens: 56*

What do the screens show for `Cc1cc(C)c2nc(C)cc(N/N=C/c3ccc(O)cc3)c2c1`?
C8 TRAIL sens: 81*

How did COc1cccc(/C=C/C(=O)NNC(=O)c2ccco2)c1OC do in these assays?
C8 TRAIL sens: 63*

Results for CN(CCCC[C@H](CNCc1ccc(-c2ccccc2)cc1)N1C[C@H](c2ccccc2)N(CCc2ccc(Cl)c(Cl)c2)C(=O)C1=O)Cc1ccc(-c2ccccc2)cc1 ?
PPC-1+TRAIL kill: 5

Results for Nc1ccc2oc(-c3cccc(Br)c3)nc2c1 ?
FLuc act counter: 0.8; C8 TRAIL sens: 20; FLuc inh counter: 25; PPC-1+TRAIL kill: 20

Results for Cc1ccc(C2=NS(=O)(=O)N(C)C(C(=O)NCc3cccs3)=C2)cc1 ?
C8 TRAIL sens: 56*

Results for Cc1c(C(=O)Nc2cccnc2Cl)oc2ccccc12 ?
C8 TRAIL sens: 13

How did O=C1c2cc(F)ccc2-n2c1nc1ccccc1c2=O do in these assays?
C8 TRAIL sens: 55*

Results for CN(CC(=O)Nc1ccc(Cl)cc1F)C1CCS(=O)(=O)C1 (configuration not stated) ?
C8 TRAIL sens: -8

How did COc1ccc(NC(=O)Nc2ccc3nccnc3c2)cc1 do in these assays?
FLuc act counter: 0.4; C8 TRAIL sens: 34; FLuc inh counter: 57*; PPC-1+TRAIL kill: -20

Results for O=c1c2c(nc3cc(-c4ccccc4)[nH]n13)CCC2 ?
FLuc act counter: 0.4; C8 TRAIL sens: 32; FLuc inh counter: 61*; PPC-1+TRAIL kill: 37

What do the screens show for `FC(F)(F)Oc1ccc(Nc2nc3ccccc3o2)cc1`?
FLuc act counter: 1; C8 TRAIL sens: 1; FLuc inh counter: 5; PPC-1+TRAIL kill: -17

How did COC(=O)c1cc(CSc2nc3ccccc3[nH]2)oc1C do in these assays?
FLuc act counter: 0.5; C8 TRAIL sens: 20; FLuc inh counter: 53*; PPC-1+TRAIL kill: 20

How did COc1cc(SC)ccc1C(=O)Nc1nc2ccccc2[nH]1 do in these assays?
C8 TRAIL sens: 96*

What do the screens show for `CCOC(=O)COc1ccc(S(=O)(=O)N2CCN(C(=O)OCC)CC2)cc1`?
FLuc act counter: 1; C8 TRAIL sens: 1; FLuc inh counter: -1; PPC-1+TRAIL kill: -15

How did C/C(=N\NC(=O)c1cc(-c2cccnc2)nc2ccccc12)c1ccc(O)cc1O do in these assays?
FLuc act counter: 1; C8 TRAIL sens: 9; FLuc inh counter: 2; PPC-1+TRAIL kill: 51*

How did CC(C)NC(=S)N/N=C/c1ccc2c(c1)OCCO2 do in these assays?
FLuc act counter: 0.2; C8 TRAIL sens: 30; FLuc inh counter: 76*; PPC-1+TRAIL kill: 11

How did O=C(Nc1ccc(CN2CCOCC2)cc1)c1cc2ccccn2n1 do in these assays?
FLuc act counter: 0.2; C8 TRAIL sens: -8; FLuc inh counter: 78*; PPC-1+TRAIL kill: 49

Results for Cc1cccc(NC(=O)CCS(=O)(=O)c2ccc3nc(C)sc3c2)c1 ?
C8 TRAIL sens: 6

Results for COc1ccccc1/C=C/C(=O)c1ccccc1 ?
C8 TRAIL sens: 11; PPC-1+TRAIL kill: 8

What do the screens show for `O=C(CNC(=O)C(c1ccccc1)c1ccccc1)N/N=C\c1ccc(C(=O)O)cc1`?
C8 TRAIL sens: -21

What do the screens show for `Cn1ncnc1SCc1cn2cccnc2n1`?
FLuc act counter: 1; C8 TRAIL sens: -5; FLuc inh counter: -3; PPC-1+TRAIL kill: 7
